Measured values taken from ChEMBL document CHEMBL1147446, “Antagonists of human CCR5 receptor containing 4-(pyrazolyl)piperidine side chains. Part 3: SAR studies on the benzylpyrazole segment” (Bioorg Med Chem Lett, 2004).

Legend:
[1] = biological target: Sodium-dependent noradrenaline transporter (Homo sapiens) (UniProt P23975); experiment: Inhibitory activity against human adrenergic norepinephrine transporter at 10 uM
Canis familiaris = experiment: […] AUCN in dog ( (dosed as a mixture of five compounds at 0.5 mpk each via iv only); format: ADME, organism-based, Canis lupus familiaris; settings: in vivo
D(3) dopamine receptor = D(3) dopamine receptor (Homo sapiens, UniProt P35462); experiment: Inhibitory activity against human dopamine receptor D3 at 10 uM
[2] = Half life in dog (dosed as a mixture of five compounds at 0.5 mpk each via iv only); format: ADME, organism-based, Canis lupus familiaris; settings: in vivo
Procedure, shortened: (§1)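 Dogs received a five-compound cassette by iv only, 0.5 mpk of each compound.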

HeLa [3] = experiment: Antiviral activities in a cell culture HIV-1 infectivity inhibition assay using HeLa cells; format: functional; settings: Homo sapiens
[4] = biological target: L-type calcium channel, benzothiazepine site (Rattus norvegicus, UniProt P22002+P27732+Q02485); experiment: Inhibition of binding to rat L-type Calcium channel benzothiazepine site at 10 uM; format: functional
in vivo [5] = settings: rat
in vivo [6] = settings: rat; remark: listed apart in the source
[7] = biological target: Sodium-dependent dopamine transporter (Homo sapiens, UniProt Q01959); experiment: Inhibitory activity against human dopamine transporter at 10 uM
[8] = (§2) Inhibitory activity against rat Na+ channel site 2 at 10 uM
[9] = In vitro antiviral activity using peripheral blood mononuclear cell (PBMC) HIV-1 spread assay; format: functional; settings: Homo sapiens
in vivo [10] = settings: rat, plasma
[11] = In vitro antiviral activity using peripheral blood mononuclear cell (PBMC) HIV-1 spread assay in presence of 50% normal human serum; format: functional
HeLa [12] = experiment: Antiviral activities in a cell culture HIV-1 infectivity inhibition assay using HeLa cells plus 50% normal human serum; format: functional
[13] = biological target: C-C chemokine receptor type 5 (Homo sapiens, UniProt P51681); experiment: Inhibitory concentration for displacement of [125I]-MIP-1 alpha from recombinant human CC chemokine receptor 5 (CCR5) expressed in CHO cell; format: cell-based
Procedure, shortened: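 Competitive binding to CCR5 on CHO cell membranes, read as displacement of [125I]-labeled MIP-1α. IC50 values are means of triplicate determinations. Standard errors were normally <15% within an assay. Assay-to-assay variation was within ±2-fold, judged from a standard compound.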

[14] = Plasma clearance in dog (dosed as a mixture of five compounds at 0.5 mpk each via iv only); format: ADME, organism-based, Canis lupus familiaris; settings: read-out: Clp; procedure, shortened: as §1
Rattus norvegicus = organism: Rattus norvegicus; experiment: as §2

Chain of D(3) dopamine receptor (P35462 whole entry): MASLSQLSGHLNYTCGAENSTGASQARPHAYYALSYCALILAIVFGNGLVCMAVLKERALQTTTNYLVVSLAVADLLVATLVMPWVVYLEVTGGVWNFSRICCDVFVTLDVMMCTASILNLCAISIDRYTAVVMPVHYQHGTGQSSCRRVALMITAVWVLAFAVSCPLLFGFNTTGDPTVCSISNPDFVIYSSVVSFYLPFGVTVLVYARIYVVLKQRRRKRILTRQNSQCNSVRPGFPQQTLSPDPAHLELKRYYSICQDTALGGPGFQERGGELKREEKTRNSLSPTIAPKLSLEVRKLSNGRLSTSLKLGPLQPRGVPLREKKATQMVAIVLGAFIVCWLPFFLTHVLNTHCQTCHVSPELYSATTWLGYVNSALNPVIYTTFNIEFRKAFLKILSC
Chain of Sodium-dependent dopamine transporter (Q01959 whole entry): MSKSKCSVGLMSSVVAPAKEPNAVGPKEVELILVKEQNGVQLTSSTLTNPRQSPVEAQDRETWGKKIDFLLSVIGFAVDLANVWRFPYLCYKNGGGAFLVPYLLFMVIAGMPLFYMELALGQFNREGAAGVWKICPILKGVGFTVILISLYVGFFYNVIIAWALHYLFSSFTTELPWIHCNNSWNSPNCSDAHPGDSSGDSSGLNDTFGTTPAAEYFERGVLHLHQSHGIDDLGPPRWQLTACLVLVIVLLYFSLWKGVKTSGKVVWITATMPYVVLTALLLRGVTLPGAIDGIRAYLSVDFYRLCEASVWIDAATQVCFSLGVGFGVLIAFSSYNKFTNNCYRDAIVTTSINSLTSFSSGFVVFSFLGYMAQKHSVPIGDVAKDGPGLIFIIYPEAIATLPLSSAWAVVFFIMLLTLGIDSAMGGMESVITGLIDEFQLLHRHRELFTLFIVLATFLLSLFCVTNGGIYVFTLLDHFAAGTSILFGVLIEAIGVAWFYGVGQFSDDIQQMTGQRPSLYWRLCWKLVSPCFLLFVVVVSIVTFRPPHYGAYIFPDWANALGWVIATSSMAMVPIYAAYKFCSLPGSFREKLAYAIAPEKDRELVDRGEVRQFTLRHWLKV
Chain of Sodium-dependent noradrenaline transporter (Homo sapiens) (P23975 whole entry): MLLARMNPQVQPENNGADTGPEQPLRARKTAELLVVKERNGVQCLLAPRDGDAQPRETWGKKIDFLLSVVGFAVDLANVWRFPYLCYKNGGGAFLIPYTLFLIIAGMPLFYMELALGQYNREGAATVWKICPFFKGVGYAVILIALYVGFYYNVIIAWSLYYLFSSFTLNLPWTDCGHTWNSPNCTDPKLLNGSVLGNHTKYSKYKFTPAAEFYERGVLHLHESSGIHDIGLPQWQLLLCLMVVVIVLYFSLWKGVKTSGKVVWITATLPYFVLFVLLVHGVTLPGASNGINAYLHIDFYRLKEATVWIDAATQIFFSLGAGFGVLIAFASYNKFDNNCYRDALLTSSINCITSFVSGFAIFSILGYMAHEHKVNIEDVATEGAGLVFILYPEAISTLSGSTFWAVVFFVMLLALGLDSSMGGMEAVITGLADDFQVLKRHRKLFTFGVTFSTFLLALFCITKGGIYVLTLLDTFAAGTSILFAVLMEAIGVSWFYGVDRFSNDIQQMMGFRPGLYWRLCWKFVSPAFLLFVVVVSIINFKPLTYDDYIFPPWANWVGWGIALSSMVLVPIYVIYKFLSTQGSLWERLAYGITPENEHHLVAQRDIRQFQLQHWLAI
Chain of C-C chemokine receptor type 5 (P51681 whole entry): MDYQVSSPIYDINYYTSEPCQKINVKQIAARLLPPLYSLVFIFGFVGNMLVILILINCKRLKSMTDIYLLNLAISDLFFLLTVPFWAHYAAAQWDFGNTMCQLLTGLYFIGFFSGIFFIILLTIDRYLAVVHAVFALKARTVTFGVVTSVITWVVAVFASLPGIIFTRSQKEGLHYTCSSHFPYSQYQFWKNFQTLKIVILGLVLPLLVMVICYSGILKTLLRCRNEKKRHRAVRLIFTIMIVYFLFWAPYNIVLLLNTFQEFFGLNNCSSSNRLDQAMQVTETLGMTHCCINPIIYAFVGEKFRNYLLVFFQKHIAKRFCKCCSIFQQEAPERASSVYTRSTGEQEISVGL

inhibition [1] [%]	AUC N (Canis familiaris) [uM hr dose-1]	inhibition (D(3) dopamine receptor) [%]	half-life [2] [h]	IC90 (HeLa [3]) [nM]	inhibition at 10 µM [4] [%]	half-life (in vivo [5]) [h]	bioavailability (in vivo [6]) [%]	inhibition [7] [%]	IC50 [8] [nM]	clearance (in vivo [10]) [mL/min/kg]	IC50 [13] [nM]	clearance [14] [mL/min/kg]	inhibition (Rattus norvegicus) [%]	Structure (SMILES)	IC95 [9] [nM]	IC95 [11] [nM]	IC90 (HeLa [12]) [nM]
3	1.9	44	2.1	< 0.14	-8	1.1	33	9	3200	2.1	1.2	14	–	CCn1nc(Cc2ccc(OC)c(OC)c2)cc1C1CCN(C[C@H]2CN([C@@H](C(=O)O)C(C)(C)C)C[C@@H]2c2cccc(F)c2)CC1	1.6	31	11
21	–	45	–	–	-3	1.4	–	15	–	–	–	–	32	CCn1nc(Cc2ccccc2)cc1C1CCN(C[C@H]2CN([C@@H](C(=O)O)C(C)C)C[C@@H]2c2cccc(F)c2)CC1	–	–	300
–	–	–	–	0.4	–	2.5	77	–	–	1.1	0.4	–	–	CCn1nc(Cc2ccc(C(C)(C)C)cc2)cc1C1CCN(C[C@H]2CN([C@@H](C(=O)O)C(C)(C)C)C[C@@H]2c2cccc(F)c2)CC1	–	–	33
–	–	–	–	0.4	–	3.5	65	–	–	0.62	0.7	–	–	CCn1nc(Cc2ccc(OC3CCC3)cc2)cc1C1CCN(C[C@H]2CN([C@@H](C(=O)O)C(C)(C)C)C[C@@H]2c2cccc(F)c2)CC1	–	–	33
–	–	–	–	1.2	–	8.9	33	–	–	0.23	0.6	–	–	CCn1nc(Cc2ccc(-c3ccccc3)cc2)cc1C1CCN(C[C@H]2CN([C@@H](C(=O)O)C(C)(C)C)C[C@@H]2c2cccc(F)c2)CC1	–	–	100
–	–	–	–	0.4	–	0.74	3.1	–	–	9.8	1.3	–	–	CC[C@@H](C)[C@H](C(=O)O)N1C[C@H](CN2CCC(c3cc(Cc4ccc(C#N)cc4)nn3CC)CC2)[C@@H](c2cccc(F)c2)C1	–	–	33
–	–	–	–	< 0.14	–	1	19	–	–	27	0.5	–	–	CCn1nc(Cc2ccc(OC(C)(C)C)cc2)cc1C1CCN(C[C@H]2CN([C@@H](C(=O)O)C3CCCCC3)C[C@@H]2c2cccc(F)c2)CC1	–	–	11
–	–	–	–	< 0.14	–	2.1	26	–	–	0.75	0.4	–	–	CC[C@@H](C)[C@H](C(=O)O)N1C[C@H](CN2CCC(c3cc(Cc4ccc(OC5CCC5)cc4)nn3CC)CC2)[C@@H](c2cccc(F)c2)C1	–	–	33
–	–	–	–	11	–	0.8	40	–	–	3.9	1.3	–	–	CCn1nc(Cc2cccc(F)c2)cc1C1CCN(C[C@H]2CN([C@@H](C(=O)O)C(C)C)C[C@@H]2c2cccc(F)c2)CC1	–	–	300
–	–	–	–	< 0.14	–	1.2	68	–	–	2.7	1.3	–	–	CC[C@H](C)[C@H](C(=O)O)N1C[C@H](CN2CCC(c3cc(Cc4ccc(OC5CCC5)cc4)nn3CC)CC2)[C@@H](c2cccc(F)c2)C1	–	–	11
–	–	–	–	< 0.14	–	2.7	23	–	–	0.97	1.6	–	–	CC[C@@H](C)[C@H](C(=O)O)N1C[C@H](CN2CCC(c3cc(Cc4ccc(OC(C)(C)C)cc4)nn3CC)CC2)[C@@H](c2cccc(F)c2)C1	–	–	3.7
13	0.24	39	0.55	< 0.14	15	–	–	36	–	–	1.6	108	7	CCn1nc(Cc2ccc(S(C)(=O)=O)cc2)cc1C1CCN(C[C@H]2CN([C@@H](C(=O)O)C(C)(C)C)C[C@@H]2c2cccc(F)c2)CC1	6.2	8.1	11
–	2.3	–	1.8	0.4	–	1.4	68	–	–	1.7	0.9	13	–	CCOc1ccc(Cc2cc(C3CCN(C[C@H]4CN([C@@H](C(=O)O)C(C)(C)C)C[C@@H]4c4cccc(F)c4)CC3)n(CC)n2)cc1	–	–	33
–	–	–	–	< 0.14	–	0.98	5.9	–	–	4.4	0.6	–	–	CCOc1ccc(Cc2cc(C3CCN(C[C@H]4CN([C@@H](C(=O)O)[C@@H](C)CC)C[C@@H]4c4cccc(F)c4)CC3)n(CC)n2)cc1	–	–	33
–	–	–	–	11	–	0.91	7.8	–	–	7.6	1.1	–	–	CCn1nc(Cc2ccc(F)cc2)cc1C1CCN(C[C@H]2CN([C@@H](C(=O)O)C(C)C)C[C@@H]2c2cccc(F)c2)CC1	–	–	> 300
–	–	–	–	< 0.14	–	5.7	26	–	–	0.32	0.3	–	–	CCn1nc(Cc2ccc(-c3ccccc3)cc2)cc1C1CCN(C[C@H]2CN([C@@H](C(=O)O)C(C)C)C[C@@H]2c2cccc(F)c2)CC1	–	–	100
–	–	–	–	< 0.14	–	1.1	76	–	–	4	1.3	–	–	CC[C@H](C)[C@H](C(=O)O)N1C[C@H](CN2CCC(c3cc(Cc4ccc(OC(C)(C)C)cc4)nn3CC)CC2)[C@@H](c2cccc(F)c2)C1	–	–	11
–	–	–	–	0.4	–	1.2	22	–	–	4.8	1	–	–	CCCCOc1ccc(Cc2cc(C3CCN(C[C@H]4CN([C@@H](C(=O)O)[C@@H](C)CC)C[C@@H]4c4cccc(F)c4)CC3)n(CC)n2)cc1	–	–	11
–	–	–	–	< 0.14	–	1.4	49	–	–	0.98	0.7	–	–	CCn1nc(Cc2ccc(OC(C)C)cc2)cc1C1CCN(C[C@H]2CN([C@@H](C(=O)O)C(C)(C)C)C[C@@H]2c2cccc(F)c2)CC1	–	–	11
–	–	–	–	< 0.14	–	1.18	19	–	–	3.3	0.3	–	–	CC[C@H](C)[C@H](C(=O)O)N1C[C@H](CN2CCC(c3cc(Cc4ccc(C(C)C)cc4)nn3CC)CC2)[C@@H](c2cccc(F)c2)C1	–	–	11
–	–	–	–	< 0.14	–	1	36	–	–	1.9	0.3	–	–	CC[C@H](C)[C@H](C(=O)O)N1C[C@H](CN2CCC(c3cc(Cc4ccc(OC5CC5)cc4)nn3CC)CC2)[C@@H](c2cccc(F)c2)C1	–	–	11
–	–	–	–	3.7	–	0.38	5.4	–	–	11	3.5	–	–	CCn1nc(Cc2ccc(S(C)(=O)=O)cc2)cc1C1CCN(C[C@H]2CN([C@@H](C(=O)O)C(C)C)C[C@@H]2c2cccc(F)c2)CC1	–	–	33
15	–	35	–	0.4	36	–	–	-4	7200	–	1.5	–	–	CC[C@H](C)[C@H](C(=O)O)N1C[C@H](CN2CCC(c3cc(Cc4ccc(OC)c(OC)c4)nn3CC)CC2)[C@@H](c2cccc(F)c2)C1	–	–	33
